PMC2843764 (Bioorganic & medicinal chemistry letters, 2010)

Assays:
[1] = biological target: T1, RBBP9 (Homo sapiens, UniProt O75884); assay: reversibility of RBBP9 inhibition by gel filtration, FP-Rh labeling; format: biochemical; conditions: inhibitor 100 µM
In short: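 One half was reacted directly with FP-Rh. The other half was gel-filtered, then reacted with FP-Rh. Probe labelling was compared between the two halves.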

[2] = test system: translation (ribosome); conditions: in vitro ref 15; cited from earlier work
[3] = biological target: T1, RBBP9; conditions: ~20,000 compound fluopol-ABPP screen ref 5; cited from earlier work
[4] = test system: α2-adrenergic receptors; conditions: cited from earlier work
[5] = test system: serine hydrolases of the mouse brain membrane proteome; format: biochemical; conditions: mouse brain membrane proteome doped with RBBP9, FP-Rh probe, up to 200 µM
In short: (§1)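 Gel-based competitive ABPP. Two proteomes were used: the soluble fraction of RBBP9-transfected HEK 293T cells, and mouse brain membrane fraction doped with recombinant RBBP9. Each was preincubated 30 minutes with test compound (HEK: 20 and 200 µM; brain: a concentration series or 200 µM), then given FP-Rh (1 µM). Reactions were quenched after 10 minutes, run on SDS-PAGE and quantified by in-gel fluorescence scanning.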

[6] = biological target: T1, RBBP9; assay: LC-MS/MS identification of site of covalent labeling on RBBP9; conditions: trypsin digest, +138.00 Da modification
[7] = test system: serine hydrolases of the HEK 293T soluble proteome; assay: competitive ABPP with FP-Rh in RBBP9-transfected HEK 293T soluble proteome; format: biochemical; conditions: FP-Rh probe, 20 and 200 µM
In short: as §1

[8] = biological target: T2, glutathione transferase omega 1 (GSTO1) (Homo sapiens, UniProt P78417); assay: PS-Rh labeling of GSTO1 in MDA-MB-231 proteome; format: biochemical; conditions: compounds 20 µM, PS-Rh 5 µM, 1 hour
T2 sequence (P78417 1-241): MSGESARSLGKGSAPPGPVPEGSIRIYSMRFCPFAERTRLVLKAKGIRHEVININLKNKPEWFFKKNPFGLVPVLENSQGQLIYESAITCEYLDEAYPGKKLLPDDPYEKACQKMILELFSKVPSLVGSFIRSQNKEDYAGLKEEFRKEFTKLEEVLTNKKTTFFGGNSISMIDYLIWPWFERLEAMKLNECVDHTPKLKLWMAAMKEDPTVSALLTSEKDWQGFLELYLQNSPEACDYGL
In short: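 Gel-based competitive ABPP for thiol cross-reactivity. MDA-MB-231 proteome was treated with test compound (20 µM) and then labelled with the cysteine-reactive phenylsulfonate-rhodamine probe (5 µM, 1 hour). Labelled proteins were resolved on gel and read by fluorescence.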

[9] = biological target: T1, RBBP9; assay: fluopol-ABPP screen for RBBP9 inhibition; format: biochemical; conditions: read-out: percent inhibition of RBBP9 in fluopol-ABPP confirmation screen
[10] = biological target: purified RBBP9 (Homo sapiens, UniProt O75884); assay: gel-based competitive ABPP with purified RBBP9; format: biochemical; conditions: for RBBP9 inhibitory activity (in words): purified RBBP9, 20 µM
Chain of purified RBBP9 (O75884 whole entry): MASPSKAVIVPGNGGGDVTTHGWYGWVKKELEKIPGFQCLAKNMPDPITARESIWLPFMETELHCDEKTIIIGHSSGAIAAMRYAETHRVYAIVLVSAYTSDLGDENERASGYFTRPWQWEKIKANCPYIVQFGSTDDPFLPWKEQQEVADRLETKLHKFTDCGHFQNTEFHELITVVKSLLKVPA

T1 sequence (O75884 whole entry): as above

Question: Which “reversibility of blockade of FP-rhodamine RBBP9 labeling” value [1] does the source give for `CC[C@H]1CN2CCc3cc(OC)c(OC)cc3[C@@H]2C[C@@H]1C[C@H]1NCCc2cc(OC)c(OC)cc21` [1 (emetine), emetine] here?
Answer: The value was “reversible inhibitor”.

Question: What about the inhibition of translation [2] of the same molecule?
Answer: The inhibition of translation was “inhibit translation in vitro”.

Question: And the “mode of RBBP9 inhibition” value [3]?
Answer: Its value is “reversible inhibitor of RBBP9”.

Question: What about the “antagonism of α2-adrenergic receptors” value [4] of the same molecule?
Answer: Its value is “antagonize of α2-adrenergic receptors”.

Question: With `C/C(=N\OC(=O)c1ccc(Cl)cc1)c1nccs1` [Compound 2] as the molecule, how does the “selectivity for RBBP9 over other hydrolases” value [5] read?
Answer: The value was “highly selective for RBBP9”.

Question: And the “reversibility of blockade of FP-rhodamine RBBP9 labeling” value [1]?
Answer: The value was “not reversed by gel filtration”.

Question: And the “site of covalent adduct on RBBP9” value [6]?
Answer: Its value is “adduct only on the active site serine nucleophile (Ser75)”.

Question: For `COc1ccc(C(=O)O/N=C(\C)c2nccs2)cc1` [Compound 3], which “selectivity for RBBP9 over other hydrolases” value [5] is on record?
Answer: Its value is “highly selective for RBBP9”.

Question: Which results are given for `CC1=CC(=NOC(=O)/C=C/c2ccccc2)C=C(C)C1=O` [Compound 4]?
Answer: selectivity for RBBP9 over other hydrolases [7]: less selective for RBBP9; inhibition of PS-Rh labeling of GSTO1 [8]: potently inhibited; inhibition at 7.94 µM [9]: ~80%

Question: With `C/C(=N\OC(=O)c1ccc([N+](=O)[O-])cc1)c1nccs1` [Compound 12] as the molecule, how does the “RBBP9 inhibitory activity (in words)” value [10] read?
Answer: The value was “loss of RBBP9 inhibitory activity”.

Question: With `C/C(=N\OC(=O)c1ccc(-c2ccccc2)cc1)c1nccs1` [Compound 13] as the molecule, how does the “RBBP9 inhibitory activity (in words)” value [10] read?
Answer: The value was “completely ablating all inhibitory activity”.

Question: Which results are given for `C/C(=N\OC(=O)C1CCCCC1)c1nccs1` [Compound 18]?
Answer: selectivity for RBBP9 over other hydrolases [5]: did not inhibit any other hydrolases; selectivity for RBBP9 over other hydrolases [7]: selective for RBBP9; fold lower IC50 than hit compound 2 ([10]; recombinant RBBP9): 3 fold

Question: For `CC(=O)O/N=C(\C)c1nccs1` [Compound 19], which “RBBP9 inhibitory activity (in words)” value [10] is on record?
Answer: Its value is “no detectable inhibitory activity”.

Question: With `C/C(=N\OC(=O)N1CCCCC1)c1nccs1` [Compound 20] as the molecule, how does the “RBBP9 inhibitory activity (in words)” value [10] read?
Answer: Its value is “no inhibition of RBBP9”.

Question: Which results are given for `COc1ccc(C(=O)ON=C2C=C(C)C(=O)C(C)=C2)cc1` [Compound 21]?
Answer: selectivity for RBBP9 over other hydrolases [5]: good selectivity for RBBP9; inhibition of PS-Rh labeling of GSTO1 [8]: no longer inhibited GSTO1

Question: With `COc1ccc(C(=O)O/N=C2/C=C(C)C(=O)C=C2C)cc1` [Compound 22] as the molecule, how does the “RBBP9 inhibitory activity (in words)” value [10] read?
Answer: The value was “loss of RBBP9 inhibitory activity”.

Question: With `COc1ccc(C(=O)ON=C2C(C)=CC(=O)C=C2C)cc1` [Compound 23] as the molecule, how does the “RBBP9 inhibitory activity (in words)” value [10] read?
Answer: The value was “loss of RBBP9 inhibitory activity, an effect exacerbated”.

Question: With `C/C(=N\OC(=O)/C=C/c1ccccc1)c1nccs1` [Compound 24] as the molecule, how does the “RBBP9 inhibitory activity (in words)” value [10] read?
Answer: The value was “significantly reduced activity against RBBP9”.
